In article PMC11425819 (ACS Omega, 2024):

Key:
H9C2 cells [1] = assay: Mitochondrial morphology analysis; format: cell-based, rat; conditions: 10 μM, vs H/R alone
How it was run: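 H9C2 cells were pretreated 12 h with test compound (10 μM), then given 6 h hypoxia and 4 h reoxygenation in 10% FBS DMEM/F12. Cells were stained with MitoTracker and imaged by laser-scanning microscopy (60× oil). Mitochondria were scored as tubular, intermediate or fragmented. The value is the percentage of cells with intermediate or fragmented mitochondria, from 100 cells per experiment over four independent experiments (SEM).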

H9C2 cells [2] = assay: mPTP opening; format: cell-based, rat; conditions: 10 μM, 12 h pretreatment, H/R, compared with H/R alone, at least four independent experiments
How it was run: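 H9C2 cells were pretreated 12 h with test compound (10 μM), then given 6 h hypoxia alone or H/R; an autophagy inducer (10 μM) served as comparator. Cells were loaded with calcein (2 μM) and CoCl2 (1 mM) in HBSS/Ca2+ for 15 min at 37 °C. Co2+ quenches cytosolic calcein, so retained mitochondrial calcein fluorescence indicates a closed mPTP.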

Row | SMILES | fragmented mitochondrial appearance after H/R (H9C2 cells [1]) | mitochondrial calcein fluorescence (mPTP opening) (H9C2 cells [2])
1 | CC1(C)CC(NC(=O)C[P+](c2ccccc2)(c2ccccc2)c2ccccc2)CC(C)(C)N1[O] [Mito-Tempo] | attenuated the fragmented mitochondrial appearance | –
2 | CO[C@H]1C[C@@H]2CC[C@@H](C)[C@@](O)(O2)C(=O)C(=O)N2CCCC[C@H]2C(=O)O[C@H]([C@H](C)C[C@@H]2CC[C@@H](O)[C@H](OC)C2)CC(=O)[C@H](C)/C=C(\C)[C@@H](O)[C@@H](OC)C(=O)[C@H](C)C[C@H](C)/C=C/C=C/C=C/1C [rapamycin] | – | considerably higher
